Data as given in ChEMBL document CHEMBL1144304, “Benzimidazole derivatives as novel nonpeptide luteinizing hormone-releasing hormone (LHRH) antagonists. Part 1: Benzimidazole-5-sulfonamides” (Bioorg Med Chem Lett, 2005).

Tests used:
[1] = molecular target: T1, Gonadotropin-releasing hormone receptor (Rattus norvegicus, UniProt P30969); assay: Inhibitory concentration towards rat leutinizing releasing hormone receptor
T1 sequence (P30969 whole entry): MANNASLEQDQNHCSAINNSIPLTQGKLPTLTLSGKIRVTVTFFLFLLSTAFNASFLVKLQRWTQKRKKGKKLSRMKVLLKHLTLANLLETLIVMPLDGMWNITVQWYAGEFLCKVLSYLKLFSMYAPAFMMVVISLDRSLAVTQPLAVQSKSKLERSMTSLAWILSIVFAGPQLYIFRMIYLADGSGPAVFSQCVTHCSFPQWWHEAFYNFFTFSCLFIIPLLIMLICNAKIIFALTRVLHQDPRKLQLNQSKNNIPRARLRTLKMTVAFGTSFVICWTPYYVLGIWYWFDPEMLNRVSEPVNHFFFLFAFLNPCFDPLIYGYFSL
Summary of the method: (§1)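 CHO cells transfected with human or rat LHRH receptor cDNA, loaded with Fluo-3 AM and preincubated 20 min at 25 °C with varying compound concentrations. Stimulated with LHRH (10 nM for human-receptor cells, 1 nM for rat-receptor cells). Intracellular calcium fluorescence read; inhibition from integral ratio (actual/initial fluorescence). IC50 is the mean of at least two experiments, each in triplicate.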

[2] = molecular target: T2, Gonadotropin-releasing hormone receptor (Homo sapiens, UniProt P30968); assay: Inhibitory concentration towards human leutinizing releasing hormone receptor; summary of the method: as §1
T2 sequence (P30968 whole entry): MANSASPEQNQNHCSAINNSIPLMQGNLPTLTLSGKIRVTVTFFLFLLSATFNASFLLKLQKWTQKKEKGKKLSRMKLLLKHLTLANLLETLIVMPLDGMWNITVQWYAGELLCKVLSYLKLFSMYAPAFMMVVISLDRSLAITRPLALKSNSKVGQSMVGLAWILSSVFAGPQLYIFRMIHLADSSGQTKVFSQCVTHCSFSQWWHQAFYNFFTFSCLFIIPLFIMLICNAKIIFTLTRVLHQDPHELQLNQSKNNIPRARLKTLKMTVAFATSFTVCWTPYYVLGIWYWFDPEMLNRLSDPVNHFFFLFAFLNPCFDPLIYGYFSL

Row | Structure (SMILES) | IC50 [1] [nM] | IC50 [2] [nM]
1 | CCSc1nc2cc(S(=O)(=O)NCc3ccc([N+](=O)[O-])cc3)ccc2n1Cc1ccccc1 | 1200 | 1100
2 | O=S(=O)(NCc1ccc(F)cc1)c1ccc2c(c1)nc(SCCc1ccccn1)n2Cc1ccccc1 | 280 | 230
3 | O=S(=O)(NCc1ccc(F)cc1)c1ccc2c(c1)nc(SCCc1cccnc1)n2Cc1ccccc1 | 140 | 120
4 | CCSc1nc2cc(S(=O)(=O)NCc3ccc(Cl)cc3)ccc2n1Cc1ccccc1 | 330 | 280
5 | O=S(=O)(NCc1ccc(F)cc1)c1ccc2c(c1)nc(SCc1ccccn1)n2Cc1ccccc1 | 960 | 820
6 | CCOc1nc2cc(S(=O)(=O)NCc3ccc(F)cc3)ccc2n1CCN1CCOCC1 | 7200 | 2100
7 | CCSc1nc2cc(S(=O)(=O)NCc3ccc(OC)cc3)ccc2n1Cc1ccccc1 | 940 | 1100
8 | O=S(=O)(NCc1ccc(F)cc1)c1ccc2c(c1)nc(SCc1ccncc1)n2Cc1ccccc1 | 240 | 320
9 | O=S(=O)(NCc1ccc(F)cc1)c1ccc2c(c1)nc(SCCNCc1ccccc1)n2Cc1ccccc1 | 530 | 670
10 | CCSc1nc2cc(S(=O)(=O)NCc3cccc(OC)c3)ccc2n1Cc1ccccc1 | 4000 | 4800

The next lines start with the values.

Row | IC50 [1] [nM] | IC50 [2] [nM] | Structure (SMILES)
11 | 200 | 250 | CCSc1nc2cc(S(=O)(=O)NCc3ccc(F)cc3)ccc2n1Cc1ccccc1
12 | 3200 | 5800 | O=S(=O)(NCc1ccc(F)cc1)c1ccc2c(c1)nc(OCCN1CCOCC1)n2Cc1ccccc1
13 | > 10000 | > 10000 | CCSc1nc2cc(S(=O)(=O)NCc3ccc(F)cc3)ccc2n1CCc1ccccc1
14 | 210 | 220 | CSc1nc2cc(S(=O)(=O)NCc3ccc(F)cc3)ccc2n1Cc1ccccc1
15 | 170 | 160 | O=S(=O)(NCc1ccc(F)cc1)c1ccc2c(c1)nc(SCCN1CCOCC1)n2Cc1ccccc1
16 | 2000 | 1400 | CCOc1nc2cc(S(=O)(=O)NCc3ccc(F)cc3)ccc2n1Cc1ccsc1
17 | 470 | 300 | CCOc1nc2cc(S(=O)(=O)NCc3ccc(F)cc3)ccc2n1Cc1ccccc1
18 | > 10000 | > 10000 | CCSc1nc2cc(S(=O)(=O)NCCN3CCOCC3)ccc2n1Cc1ccccc1
19 | 600 | 270 | O=S(=O)(NCc1ccc(F)cc1)c1ccc2c(c1)nc(SCCO)n2Cc1ccccc1
20 | 1900 | 880 | CCOc1nc2cc(S(=O)(=O)NCc3ccc(F)cc3)ccc2n1Cc1cccc(Cl)c1
21 | 810 | 490 | CCOC(=O)CSc1nc2cc(S(=O)(=O)NCc3ccc(F)cc3)ccc2n1Cc1ccccc1
22 | > 10000 | > 10000 | O=S(=O)(NCc1ccc(F)cc1)c1ccc2c(c1)nc(NCCN1CCOCC1)n2Cc1ccccc1
